ChEMBL document CHEMBL4689842, “EUbOPEN Chemogenomics Library wave 1” (2021)

Test system: U2OS
Assay: Multiplex assay against U2OS
Type: toxicity, cell-based
Conditions: human
How it was run: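 Cells were classed with CellPathfinder machine-learning gating, first as Hoechst high-intensity objects or normal cells, then (normal cells) as healthy, pyknosed or fragmented nuclei, and finally (pyknosed cells) as mitotic or apoptotic. Staining of live cells at seeding used Hoechst33342, BioTracker Green Microtubule Cytoskeleton Dye, MitoTracker Red and Annexin V Alexa Fluor 680, with imaging on a CQ1 microscope at 37°C and 5% CO2 after compound addition. Tubulin, mitochondrial-mass and membrane-permeability phenotypes are per cents of healthy-nucleus cells.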

[1] = 24 h, 1 µM, compound concentration 1 uM, replicate 2
[2] = 24 h, 10 µM, compound concentration 10 uM, replicate 1
[3] = 24 h, 10 µM, compound concentration 10 uM, replicate 2
[4] = 48 h, 1 µM, compound concentration 1 uM, replicate 1
[5] = 48 h, 1 µM, compound concentration 1 uM, replicate 2
[6] = 48 h, 10 µM, compound concentration 10 uM, replicate 1
[7] = 48 h, 10 µM, compound concentration 10 uM, replicate 2

O=C(O)c1ccc2cc(-c3ccc(O)c(C45CC6CC(CC(C6)C4)C5)c3)ccc2c1 [O-DEMETHYLATED ADAPALENE]
Population Mitochondria Different-Phenotype (%) [1]: 30%
Population Mitotic Cells (%) [1]: 0%
Population Normal (%) [1]: 93%
Population Pyknosed Nuclei (%) [1]: 3%
Population Tubulin-Different-Phenotype (%) [1]: 18%
Total Cell Count [1]: 60
Population Apoptotic (%) [2]: 64%
Population Fragmented Nuclei (%) [2]: 15%
Population Healthy Nuclei (%) [2]: 77%
Population Hoechst High Intensity Objects (%) [2]: 5%
Population Membrane Permeable-Phenotype (%) [2]: 4%
Population Mitochondria Different-Phenotype (%) [2]: 20%
Population Mitotic Cells (%) [2]: 35%
Population Normal (%) [2]: 94%
Population Pyknosed Nuclei (%) [2]: 7%
Population Tubulin-Different-Phenotype (%) [2]: 14%
Total Cell Count [2]: 206
Population Apoptotic (%) [3]: 0%
Population Fragmented Nuclei (%) [3]: 14%
Population Healthy Nuclei (%) [3]: 81%
Population Hoechst High Intensity Objects (%) [3]: 7%
Population Membrane Permeable-Phenotype (%) [3]: 7%
Population Mitochondria Different-Phenotype (%) [3]: 26%
Population Mitotic Cells (%) [3]: 100%
Population Normal (%) [3]: 92%
Population Pyknosed Nuclei (%) [3]: 3%
Population Tubulin-Different-Phenotype (%) [3]: 28%
Total Cell Count [3]: 83
Population Apoptotic (%) [4]: 50%
Population Fragmented Nuclei (%) [4]: 16%
Population Healthy Nuclei (%) [4]: 75%
Population Hoechst High Intensity Objects (%) [4]: 7%
Population Membrane Permeable-Phenotype (%) [4]: 7%
Population Mitochondria Different-Phenotype (%) [4]: 31%
Population Mitotic Cells (%) [4]: 50%
Population Normal (%) [4]: 92%
Population Pyknosed Nuclei (%) [4]: 7%
Population Tubulin-Different-Phenotype (%) [4]: 13%
Total Cell Count [4]: 117
Population Apoptotic (%) [5]: 71%
Population Fragmented Nuclei (%) [5]: 9%
Population Healthy Nuclei (%) [5]: 80%
Population Hoechst High Intensity Objects (%) [5]: 2%
Population Membrane Permeable-Phenotype (%) [5]: 10%
Population Mitochondria Different-Phenotype (%) [5]: 42%
Population Mitotic Cells (%) [5]: 28%
Population Normal (%) [5]: 97%
Population Pyknosed Nuclei (%) [5]: 9%
Population Tubulin-Different-Phenotype (%) [5]: 21%
Total Cell Count [5]: 73
Population Apoptotic (%) [6]: 72%
Population Fragmented Nuclei (%) [6]: 33%
Population Healthy Nuclei (%) [6]: 47%
Population Hoechst High Intensity Objects (%) [6]: 9%
Population Membrane Permeable-Phenotype (%) [6]: 0%
Population Mitochondria Different-Phenotype (%) [6]: 34%
Population Mitotic Cells (%) [6]: 27%
Population Normal (%) [6]: 90%
Population Pyknosed Nuclei (%) [6]: 19%
Population Tubulin-Different-Phenotype (%) [6]: 7%
Total Cell Count [6]: 213
Population Apoptotic (%) [7]: 90%
Population Fragmented Nuclei (%) [7]: 14%
Population Healthy Nuclei (%) [7]: 70%
Population Membrane Permeable-Phenotype (%) [7]: 20%
Population Mitochondria Different-Phenotype (%) [7]: 54%
Population Mitotic Cells (%) [7]: 9%
Population Pyknosed Nuclei (%) [7]: 14%
Population Tubulin-Different-Phenotype (%) [7]: 45%
Total Cell Count [7]: 83
